The values below come from PubChem BioAssay.

Molecules are shown by their SMILES. Active and inactive are the calls of the source.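 How the source made its calls, unless noted: active means duplicate-averaged activation above buffer control mean plus 5 SD of those controls; inactive means the rest.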

Assay [1] can be described thus: nonspecific flux increase, KCNQ1-free cells – parental CHO cells, counter-screen for KCNQ1 potentiator project (AID 493006).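 On activation: fluorescence ratio of max minus min over baseline after K+ and Tl+ depolarization.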 The conditions noted are these: parental CHO-K1 cells, FluxOR thallium flux, at 10 µM; hits give high values. In a few lines: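 Benchmarks – buffer and R-L3 controls · Assay system – untransfected host CHO-K1 cells with FluxOR thallium dye · Measure – fluorescence change ratio scaled 0% buffer, 100% R-L3 · Technique – kinetic thallium-flux fluorescence · Timing – overnight 37 °C plating, 90 min RT dye, 20 min compound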
Background: Counterscreens check selectivity or assay interference.

Assay [2] addresses Potassium voltage-gated channel subfamily KQT member 1 (Homo sapiens) (UniProt P51787). The experiment in a line: enhancement of KCNQ1 channel thallium flux – FluxOR thallium flux, CHO cells, duplicates, confirmation (AID 493007;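 active means potentiation averaged over duplicate wells exceeding buffer-only control mean by more than 3 SD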;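 on outcome: cells depolarized by a potassium plus thallium sulfate stimulus after compound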). The conditions noted are these: KCNQ1 cell line, FluxOR thallium flux fluorescence, at 10 µM; hits give high values, % of reference activator effect, buffer zero. In a few lines:
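Material: CHO cells stably expressing the KCNQ1 potassium channel / Times: dye 90 min then compound 20 min, both at room temperature / Detection: kinetic thallium influx fluorescence with FluxOR dye, 10 s baseline, 110 s post-stimulus / Benchmarks: buffer-only wells as 0% and R-L3 activator as 100% / Replicates: each compound tested in duplicate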

Assay [3] deals with Potassium voltage-gated channel subfamily KQT member 2 (Rattus norvegicus) (UniProt O88943). The experiment in a line: KCNQ2 thallium flux enhancement – KCNQ2-CHO-K1 cells, selectivity assay for KCNQ1 potentiator project (AID 493009;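 active means mean duplicate potentiation above the buffer control mean plus 5 SD of buffer wells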;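 further: assay conditions were tuned for KCNQ1 rather than KCNQ2 modulators; signal is max minus min fluorescence divided by baseline after thallium stimulus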). The conditions noted are these: FluxOR thallium flux fluorescence, at 10 µM; hits give high values, scaled: buffer 0, activator control 100.
For assay [4], the target named is Potassium voltage-gated channel subfamily KQT member 1 (Homo sapiens) (UniProt P51787). The experiment in a line: KCNQ1 activators by electrophysiology – IonWorks patch clamp, KCNQ1-CHO cells, orthogonal assay for KCNQ1 potentiator project, confirmation (AID 493184;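 active means current rise at least 3 SD above the untreated control mean in each of two repeat wells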;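 on current potentiation: percent change of the same well's current before compound addition so 0% = no change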). The conditions noted are these: automated patch clamp current, at 10 µM; hits give high values. In a few lines: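 Probe or stimulus: depolarizing pulse to +40 mV from -90 mV; Material: CHO cells carrying KCNQ1; Compound: one dose, 10 µM final; Signal: automated voltage clamp, amphotericin B perforated patch; Read-out basis: percent current increase versus pre-compound level; Buffer or medium: pH 7.4 external bath; Replication: duplicates.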
A general note: In patch-clamp work, channel activity is measured electrically.

Potassium voltage-gated channel subfamily KQT member 2 (Rattus norvegicus), sequence (O88943 whole entry, looked up): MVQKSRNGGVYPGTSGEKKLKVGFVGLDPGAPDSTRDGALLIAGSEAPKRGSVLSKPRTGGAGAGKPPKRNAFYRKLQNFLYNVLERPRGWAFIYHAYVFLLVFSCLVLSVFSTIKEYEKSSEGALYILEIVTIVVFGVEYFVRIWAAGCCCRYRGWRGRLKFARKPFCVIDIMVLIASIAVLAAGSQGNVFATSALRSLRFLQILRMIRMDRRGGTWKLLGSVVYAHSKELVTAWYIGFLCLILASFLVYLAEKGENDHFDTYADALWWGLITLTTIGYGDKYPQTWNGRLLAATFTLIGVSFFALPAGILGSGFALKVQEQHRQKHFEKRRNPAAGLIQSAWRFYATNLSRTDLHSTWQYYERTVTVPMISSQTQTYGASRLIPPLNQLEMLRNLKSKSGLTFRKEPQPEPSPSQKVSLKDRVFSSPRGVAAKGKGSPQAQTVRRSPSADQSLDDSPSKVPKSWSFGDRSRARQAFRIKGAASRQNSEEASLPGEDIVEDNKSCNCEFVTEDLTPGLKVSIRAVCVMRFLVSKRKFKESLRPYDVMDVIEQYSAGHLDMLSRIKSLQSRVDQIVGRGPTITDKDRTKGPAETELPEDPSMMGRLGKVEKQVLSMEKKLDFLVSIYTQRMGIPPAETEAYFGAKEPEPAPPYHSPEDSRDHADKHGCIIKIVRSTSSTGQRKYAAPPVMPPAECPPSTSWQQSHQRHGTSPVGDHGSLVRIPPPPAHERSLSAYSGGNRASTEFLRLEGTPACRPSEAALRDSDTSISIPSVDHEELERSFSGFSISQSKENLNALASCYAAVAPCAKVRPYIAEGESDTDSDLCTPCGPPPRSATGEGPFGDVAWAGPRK
Potassium voltage-gated channel subfamily KQT member 1 (Homo sapiens), sequence (P51787 whole entry, looked up): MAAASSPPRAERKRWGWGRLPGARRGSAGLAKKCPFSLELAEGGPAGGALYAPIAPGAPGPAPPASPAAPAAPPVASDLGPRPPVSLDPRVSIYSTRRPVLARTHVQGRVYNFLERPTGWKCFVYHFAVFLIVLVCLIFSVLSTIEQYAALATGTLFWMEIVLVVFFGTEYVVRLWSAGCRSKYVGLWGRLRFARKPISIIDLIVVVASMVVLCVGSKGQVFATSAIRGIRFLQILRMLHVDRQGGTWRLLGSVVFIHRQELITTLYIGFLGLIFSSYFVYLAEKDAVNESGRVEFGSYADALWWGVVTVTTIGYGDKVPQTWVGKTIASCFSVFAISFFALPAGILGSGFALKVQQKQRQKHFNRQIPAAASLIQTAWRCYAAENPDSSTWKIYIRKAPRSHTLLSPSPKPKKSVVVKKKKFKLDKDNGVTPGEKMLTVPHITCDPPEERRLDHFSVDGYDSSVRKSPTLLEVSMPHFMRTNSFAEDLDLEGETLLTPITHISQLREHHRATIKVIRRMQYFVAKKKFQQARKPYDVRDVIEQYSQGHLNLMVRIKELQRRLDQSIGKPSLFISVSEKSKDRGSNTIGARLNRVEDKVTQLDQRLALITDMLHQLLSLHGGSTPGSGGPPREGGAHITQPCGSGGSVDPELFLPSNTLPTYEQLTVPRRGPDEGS

As to `Cc1ccc(CSc2nc3ccccc3c(=O)n2CCCC(=O)NCc2ccco2)cc1`, the outcome in assay [1], in assay [2], in assay [3] and in assay [4] was inactive.
`Cc1cccc(NC(=S)NNC(=O)c2csc3c2CCC(C)C3)c1` (stereo not given): the activation in assay [1] is 193% (active). In addition, the potentiation in assay [2] is 86% (active); in assay [3], 248% (active). In assay [4], the outcome was inactive.
With `COc1ccc(NC(=S)NC(=O)c2csnn2)cc1`, in assay [1], the activation was 213% (active). In addition, the potentiation in assay [2] was 71% (active); in assay [3], 282% (active). Besides, the outcome in assay [4] was inactive.
Take `CNC(=S)N/N=C/c1cc(Br)cc(Br)c1O`: in assay [1], the activation was 168% (active). The result in assay [2], in assay [3] and in assay [4] was inactive.
As for `CC1Cc2cc(/C=C3/SC(=S)NC3=O)ccc2O1` (stereo not given), the outcome in assay [1], in assay [2] and in assay [3] was inactive. In addition, the current potentiation in assay [4] is 24.4% (active).
As to `CCOC(=O)c1c(NS(=O)(=O)c2cccc(OC)c2)sc2c1CCC2`, the outcome in assay [1], in assay [3] and in assay [4] was inactive. Also, the potentiation in assay [2] is 59% (active).
For `CCC1CCC2(CC1)NNC(=S)NN2`, the outcome in assay [1], in assay [2], in assay [3] and in assay [4] was inactive.
As to `N#Cc1cn(CC(=O)NCC2CCCO2)c2ccccc12` (stereo not given), the result in assay [1], in assay [2], in assay [3] and in assay [4] was inactive.
Take `O=C(COC(=O)c1ccccc1)Nc1ccccc1N1CCOCC1`: the result in assay [1], in assay [2], in assay [3] and in assay [4] was inactive.
On to `CS(=O)(=O)c1ccc(C(=O)OCc2nnc(-c3ccc(Cl)cc3)o2)cc1[N+](=O)[O-]`, for which the result in assay [1] and in assay [4] was inactive. Besides, the potentiation in assay [2] is 30.5% (active); in assay [3], 144% (active).
Turning to `CCN(C(=O)COC(=O)C(Cc1ccccc1)N1C(=O)c2ccccc2C1=O)C1CCS(=O)(=O)C1` (stereo not given), the result in assay [1], in assay [2], in assay [3] and in assay [4] was inactive.
In the case of `CCc1nnc(NC(=O)CN2C(=O)c3ccccc3C2=O)s1`, the result in assay [1], in assay [2], in assay [3] and in assay [4] was inactive.
For the molecule `CCc1ccc(NC(=O)CSc2nc3ccsc3c(=O)n2CCC(=O)O)cc1`, the activation in assay [1] is 148% (active). The potentiation in assay [2] was 33% (active); in assay [3], 172% (active). Moreover, the result in assay [4] was inactive.
Take `COC(=O)c1c(NS(=O)(=O)Cc2ccccc2)sc2c1CCCC2`: in assay [1], the activation is 196% (active). Further, the potentiation in assay [2] was 136% (active); in assay [3] it was 186% (active). The result in assay [4] was inactive.
In the case of `O=C(NCC1CCCO1)c1ccccc1OCc1ccc(F)cc1` (stereo not given), the result in assay [1], in assay [2], in assay [3] and in assay [4] was inactive.
In the case of `O=C(CSc1nnc(SCc2cccc3ccccc23)s1)c1ccc2c(c1)OCO2`, in assay [1], the activation was 163% (active). Moreover, the outcome in assay [2], in assay [3] and in assay [4] was inactive.
Regarding `COC(=O)c1ccc(CNC(=O)c2ccc(COc3ccccc3)cc2)cc1`, the result in assay [1], in assay [2], in assay [3] and in assay [4] was inactive.
Turning to `Cc1ccccc1C([O-])=Nc1ccc[n+](-c2nc3ccccc3nc2NS(=O)(=O)c2ccccc2)c1`, the outcome in assay [1], in assay [2], in assay [3] and in assay [4] was inactive.
Regarding `CC(=O)Oc1c(-c2ccco2)oc2ccccc2c1=O`, the activation in assay [1] is 216% (active). The figures for the potentiation in assay [2] and in assay [3] were 31% (active) and 244% (active), respectively. In addition, the outcome in assay [4] was inactive.
As to `COc1cccc2sc(Nc3nnc(-c4cccs4)o3)nc12`, the activation in assay [1] was 396% (active). Besides, the potentiation in assay [2] is 250% (active); in assay [3], 424% (active). Moreover, the result in assay [4] was inactive.
Take `CSc1ccc(/C=N/NC(=O)c2cccs2)cc1`: the result in assay [1], in assay [2], in assay [3] and in assay [4] was inactive.
On to `CC1CCc2c(sc3[nH]c(=S)n(C)c(=O)c23)C1` (stereo not given), for which the activation in assay [1] was 446% (active). The potentiation was 254% (active) in assay [2] and 552% (active) in assay [3]. For the same molecule, in assay [4], the outcome was inactive.
On to `O=C(CSc1nc(=O)n2ccccc2n1)NCc1ccccc1`, for which the result in assay [1], in assay [2], in assay [3] and in assay [4] was inactive.
As to `COc1ccc2c(c1)cc(C)c1nnc(SCC(=O)N3CCN(C(=O)c4ccco4)CC3)n12`, the result in assay [1], in assay [2], in assay [3] and in assay [4] was inactive.
For `COc1ccccc1C(=O)OCC(=O)Nc1ccc(Cl)cn1`, the outcome in assay [1], in assay [2], in assay [3] and in assay [4] was inactive.
In the case of `Cc1cc(O)ccc1N=Cc1c(C(F)(F)F)[nH][nH]c1=O`, the result in assay [1], in assay [2], in assay [3] and in assay [4] was inactive.
As for `Cc1cc(C=NCCO)c(C)n1-c1cc(Cl)ccc1Cl`, the result in assay [1], in assay [2], in assay [3] and in assay [4] was inactive.
Take `O=C1CCC(c2ccc(-n3ccnc3)cc2)=NN1`: the result in assay [1], in assay [2], in assay [3] and in assay [4] was inactive.
For `Cc1cc(NC(=O)CCC(=O)N(C2CC2)C(C(=O)NC(C)(C)C)c2ccccc2Cl)no1` (stereo not given), the outcome in assay [1], in assay [3] and in assay [4] was inactive. Besides, the potentiation in assay [2] is 25.5% (active).
`CC(=O)Nc1c2c(nn1-c1ccc(C)cc1)CS(=O)(=O)C2`: the result in assay [1], in assay [2], in assay [3] and in assay [4] was inactive.
